Each structure is given as a SMILES string. Calls of active or inactive are those of the source.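 The calls were made as follows: active = growth reading drops at least 35% at both 405 and 600 nm in duplicate, reached below 10 µM; inactive = the rest, including effects in the opposite direction.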

System in one experiment: not listed separately
Put plainly: mexAB-OprM mutant growth inhibition with EDDHA – PAK mexAB-OprM pump mutant, OD600, dry powder, dose response (AID 624105). The note with it: P. aeruginosa PAK mexAB-oprM +EDDHA growth, OD600, 28 h; at 100 µM (top of the series). A digest of the protocol: (§1)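 Compound dosing: dose series, final compound 15 nM up to 100 µM; Material: P. aeruginosa PAK ΔmexAB-oprM; Incubation: 28 h exposure, 30 °C.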
With `Clc1ccc(C(c2cccc(Cl)n2)c2nn[nH]n2)cc1` (centres undefined), the growth change, negative = inhibition is 11.1% (inactive).

`CCCCC(C#N)c1ccccn1` (centres undefined): the growth change, negative = inhibition is -13.4% (inactive).

With `COCCOCCC(C#N)c1ccc(Cl)cc1` (centres undefined), the growth change, negative = inhibition is -6.59% (inactive).

Take `CN(C)CCCC(C#N)c1ccc(Cl)cc1` (centres undefined): the growth change, negative = inhibition is -3.26% (inactive).

With `N#CC(c1ccc(C(F)(F)F)c(Cl)n1)c1ccccc1OC(F)(F)F` (centres undefined), the growth change, negative = inhibition was -14.9% (inactive).

The subject of another experiment is P. aeruginosa PAK mexAB-oprM +EDDHA growth, OD600, 28 h. The experiment is described as above.
Conditions: not given
A digest of the protocol: as §1
For the compound `N#Cc1cccc(C(C#N)c2ccc(F)cc2)n1` (centres undefined), the AC35 was 54.9 µM.

In the case of `COCCC(C#N)c1ccc(F)cc1` (centres undefined), the AC35 is 95.8 µM.

On to `N#CC(c1ccc(Cl)cc1)c1cccc(C(F)(F)F)n1` (centres undefined), for which the AC35 was 12 µM.

For the compound `N#CC(c1ccc(F)cc1)c1cccc(C(F)(F)F)n1` (centres undefined), the AC35 is 6.72 µM.

On to `CCCCC(C#N)c1ccc(F)cn1` (centres undefined), for which the AC35 is 51.7 µM.

Turning to `N#CC(c1cccc(C(F)(F)F)n1)c1ccc(Cl)cc1F` (centres undefined), the AC35 was 8.69 µM.

For `N#CC(c1ccc(Cl)cc1)c1ncccc1Cl` (centres undefined), the AC35 was 6.05 µM.

Consider `CN(C)CCCC(C#N)c1ccc(F)cc1` (centres undefined), for which the AC35 was 49.5 µM.

On to `COCCOCCC(C#N)c1ccc(F)cc1` (centres undefined), for which the AC35 was 51.9 µM.

Take `N#CC(c1ccc(Cl)cc1)N1CCCC1` (centres undefined): the AC35 was > 100 µM (inactive).

As to `N#CC(c1cccc(Cl)n1)c1ccc(Cl)cc1F` (centres undefined), the AC35 is 7.15 µM.

With `N#CC(c1ccc(Cl)cc1)c1cccc(Cl)n1` (centres undefined), the AC35 is 8.36 µM.

As to `N#CC(c1ccc(Cl)cc1)c1ccccn1` (centres undefined), the AC35 is 31 µM.

As to `N#CC(c1ccc(F)cc1)c1cccc(Cl)n1` (centres undefined), the AC35 is 11.5 µM.

Source of the values: PubChem BioAssay AID624105 (Broad Institute, 2012).
